# Results: ChEMBL document CHEMBL3232871, “Synthesis and structure-activity analysis of diphenylpyrazolodiazene inhibitors of the HIV-1 Nef virulence factor” (Bioorg Med Chem Lett, 2014)
# The source made the active and inactive calls. No cut-off for these calls is given here.
# Key:
# TZM-bl = test: Inhibition of HIV protein Nef in TZM-bl cells assessed decrease in HIV infectivity at 3 uM after 48 hrs by TZM-bl HIV infectivity assay; assay type: cell-based; details: Human immunodeficiency virus
# Procedure, shortened: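 TZM-bl reporter cells (HIV-1 LTR-driven luciferase) received compound at 3 μM and were then infected with wild-type HIV-1 NL4-3. Luciferase was read 48 h later. Signal from cells infected with Nef-defective HIV was subtracted, and values are mean percent of untreated-cell control ± SEM.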
# [1] = Cytotoxicity against human TZM-bl cells by Cell Titer Blue cell viability assay; assay type: cell-based
# Procedure, shortened: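 Viability of TZM-bl reporter cells was measured by Cell Titer Blue at the same compound concentration used in the HIV-1 infectivity assay (3 μM).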
SMILES,Nef inhibition activity call (active/inactive) (TZM-bl),Activity [1]
NC(=S)n1nc(-c2ccc([N+](=O)[O-])cc2)c(/N=N/c2ccc(Cl)cc2)c1O,Active,Non-toxic
NC(=O)n1nc(-c2ccc(F)cc2)c(/N=N/c2cccnc2)c1O,–,Non-toxic
COc1ccccc1/N=N/c1c(-c2ccc([N+](=O)[O-])cc2)nn(C(N)=S)c1O,inactive,Non-toxic
NC(=O)n1nc(-c2ccc(F)cc2)c(/N=N/c2cccc(Cl)c2)c1O,Active,Non-toxic
Oc1[nH]nc(-c2ccc(F)cc2)c1/N=N/c1cccnc1,–,Non-toxic
COc1cccc(/N=N/c2c(-c3ccc([N+](=O)[O-])cc3)nn(C(N)=S)c2O)c1,inactive,Non-toxic
Oc1[nH]nc(-c2ccc(F)cc2)c1/N=N/c1cncc(Cl)c1,inactive,Non-toxic
NC(=S)n1nc(-c2ccc([N+](=O)[O-])cc2)c(/N=N/c2cccc(Cl)c2)c1O,–,Non-toxic
Oc1[nH]nc(-c2ccccc2)c1/N=N/c1ccccc1,inactive,Non-toxic
NC(=O)n1nc(-c2ccc([N+](=O)[O-])cc2)c(/N=N/c2cccc(Cl)c2)c1O,inactive,Non-toxic
NC(=S)n1nc(-c2ccc([N+](=O)[O-])cc2)c(/N=N/c2cncc(Cl)c2)c1O,Active,Non-toxic
NC(=O)n1nc(-c2ccc([N+](=O)[O-])cc2)c(/N=N/c2cncc(Cl)c2)c1O,–,Non-toxic
NC(=S)n1nc(-c2ccc([N+](=O)[O-])cc2)c(/N=N/c2cccc(F)c2)c1O,–,Non-toxic
NC(=S)n1nc(-c2ccc([N+](=O)[O-])cc2)c(/N=N/c2ccc(F)cc2)c1O,–,Non-toxic
NC(=S)n1nc(-c2ccc([N+](=O)[O-])cc2)c(/N=N/c2cccnc2)c1O,Active,Non-toxic
NC(=S)n1nc(-c2ccccc2)c(/N=N/c2cccc(Cl)c2)c1O,inactive,Non-toxic
NC(=S)n1nc(-c2ccc(C(F)(F)F)cc2)c(/N=N/c2cccc(Cl)c2)c1O,Active,Non-toxic
COc1ccc(/N=N/c2c(-c3ccc([N+](=O)[O-])cc3)n[nH]c2O)cc1,Active,Non-toxic
NC(=O)n1nc(-c2ccc(F)cc2)c(/N=N/c2cncc(Cl)c2)c1O,–,Non-toxic
NC(=O)n1nc(-c2ccc([N+](=O)[O-])cc2)c(/N=N/c2cccnc2)c1O,–,Non-toxic
NC(=S)n1nc(-c2ccc([N+](=O)[O-])cc2)c(/N=N/c2ccccc2F)c1O,–,Non-toxic
NC(=S)n1nc(-c2ccc([N+](=O)[O-])cc2)c(/N=N/c2ccccc2Cl)c1O,inactive,Non-toxic
NC(=O)n1nc(-c2ccc([N+](=O)[O-])cc2)c(/N=N/c2ccc(Cl)cc2)c1O,–,Non-toxic
COc1ccc(-c2nn(C(N)=S)c(O)c2/N=N/c2cccc(Cl)c2)cc1,inactive,Non-toxic
